# Hits are enriched below; roughly 0.77% of the tested compounds scored in any of these assays.
# bIAP act: intestinal alkaline phosphatase (bovine) activation; 0.17% of 200,000 active; activation factor at 20 µM; AID 1016; purified bovine IAP, CDP-star luminescence, 30 min; hits give high values; fold of DMSO-control signal, blank-subtracted;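 active means activation factor of 2 or more at 20 µM, a signal rise over negative controls twice the positive control's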
# hIAP activ: increases human intestinal alkaline phosphatase activity; P09923; purified human IAP, CDP-Star luminescence, 30 min; hits give high values; 1 = vehicle-only enzyme, 0 = enzyme-free background; activation factor at 10 µM; 0.16% of 330,000 active; AID 2524;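 active means activation factor of the enzyme at least 2-fold when tested at 20 µM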
# Target sequence (P09923 whole entry, looked up): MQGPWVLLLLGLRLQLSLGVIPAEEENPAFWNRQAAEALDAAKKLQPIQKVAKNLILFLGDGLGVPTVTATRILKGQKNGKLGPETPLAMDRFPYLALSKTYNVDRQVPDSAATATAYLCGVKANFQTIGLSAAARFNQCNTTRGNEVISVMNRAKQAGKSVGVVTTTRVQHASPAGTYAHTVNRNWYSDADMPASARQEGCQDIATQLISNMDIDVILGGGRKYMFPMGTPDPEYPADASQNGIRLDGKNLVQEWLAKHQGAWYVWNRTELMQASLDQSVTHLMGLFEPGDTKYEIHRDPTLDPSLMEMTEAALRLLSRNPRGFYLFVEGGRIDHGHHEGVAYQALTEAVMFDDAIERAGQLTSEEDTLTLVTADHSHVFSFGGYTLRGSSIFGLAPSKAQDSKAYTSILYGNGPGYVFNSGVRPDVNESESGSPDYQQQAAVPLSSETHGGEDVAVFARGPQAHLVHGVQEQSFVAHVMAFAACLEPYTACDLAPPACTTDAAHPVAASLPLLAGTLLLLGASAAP
# mIAP act: increases mouse intestinal alkaline phosphatase activity | 0.24% of 330,000 active | AID 2805 | activation factor at 10 µM | muIAP, CDP-Star luminescence, 30 min; hits give high values; 1 = vehicle-only enzyme signal, 0 = enzyme-free wells;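 active means activation factor of at least 2 at 20 µM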
#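 System: mouse IAP enzyme. Reagent: CDP-Star chemiluminescent phosphatase substrate. Benchmarks: DMSO wells, no-enzyme wells. Times: 30 min enzyme-substrate-compound incubation at room temperature. Detection: luminescence from enzymatic CDP-Star hydrolysis. Doses: test compounds delivered from DMSO solution.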
# hIAP inh: human IAP inhibition | purified IAP, CDP-Star luminescence, 30 min | P09923 | 0.12% of 330,000 active | inhibition, % at 10 µM;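 active means inhibition reaching a set limit with compound at 10 µM in the primary screen, cut at about 35% in these data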;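 further: plate controls were DMSO wells with enzyme for no effect and no-enzyme buffer wells for full effect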
# bIAP inh: intestinal alkaline phosphatase (bovine) inhibition. purified bovine IAP, CDP-star luminescence, 30 min. inhibition, % at 20 µM. 190,000 tested, under 10 active. AID 1019;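 active means over 50% inhibition of intestinal alkaline phosphatase at 20 µM in the single-dose screen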
#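 System: Purified bovine intestinal alkaline phosphatase (IAP) enzyme | Input: IAP diluted 1/65,000,000 in the well | Also added: CDP-star chemiluminescent phosphatase substrate, 30 µM final | Dosing: 20 µM single dose | Times: Enzyme reaction for 30 min at room temperature | Detection: Luminescence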
# mIAP inh: mouse IAP inhibition; purified mouse IAP, CDP-Star luminescence, 30 min; inhibition, % at 10 µM; 0.2% of 330,000 active;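 active means inhibition of at least 40% at 10 µM in the primary screen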;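 further: plate controls were DMSO with enzyme for no effect and no enzyme wells for full effect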
# mIAP inh confirm: mouse IAP inhibition confirmation. shares compounds with mIAP inh. purified mouse IAP, CDP-Star luminescence, 30 min. inhibition, % at 10 µM. 4.7% of 11,000 active;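 active means inhibition of at least 40% at 10 µM in either of the two replicates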;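 further: plate controls were DMSO wells with enzyme for no effect and buffer wells lacking enzyme for full effect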
# The depositor's hits bear a star; i = inactive; nt = no result given.
SMILES,bIAP act,hIAP activ,mIAP act,hIAP inh,bIAP inh,mIAP inh,mIAP inh confirm
COc1ccc(NC(=O)NC[C@@H]2CC[C@@H](Cc3ccc(-c4ccccc4)cc3)O2)cc1,nt,nt,2.65*,nt,nt,-171.0,-182.2
O=C1c2c(O)cc(O)cc2O[C@H](c2ccc(O)c(O)c2)[C@@H]1O,0.8,0.911,0.364,8.9,23.9,63.6*,58.5*
Cc1ccc(NS(=O)(=O)c2ccc3[nH]c(=O)oc3c2)cc1Cl,nt,0.925,0.797,7.5,nt,20.3,nt
CC1Cc2ccccc2C(CCc2ccccc2)=N1 (stereo unspecified),nt,0.968,0.958,3.2,nt,4.2,nt
COCCn1cnnc1SCC(=O)Nc1sc2c(c1C#N)CCC2,nt,1.1,0.961,-10.1,nt,3.9,nt
CCOc1ccc(NC(=O)NC(C)c2ccc3c(c2)OCO3)cc1 (stereo unspecified),nt,1.08,1.21,-8.4,nt,-21.2,nt
CSc1cccc(NC(=O)Nc2ccccc2)c1,0.7,1.06,2.77*,-6.5,26.4,-177.2,-110.3
CC(NC(=O)Nc1ccc(Cl)c(Cl)c1)C(c1ccccc1)N1CCOCC1 (stereo unspecified),1.1,1.22,4.3*,-21.5,-14.8,-329.8,-220.8
CC(C)(C)N(Cc1ccccc1)C(=O)c1cc2ccccc2o1,nt,1.03,0.966,-3.5,nt,3.4,nt
CC(N=Cc1cccc(O)c1O)c1ccccc1 (stereo unspecified),0.8,0.801,0.402,19.9,16.6,59.8*,67.4*
CCCCn1c(N)c(N(C(=O)CSc2nnnn2-c2ccccc2C)C2CCCC2)c(=O)[nH]c1=O,nt,0.97,0.929,3.0,nt,7.1,nt
Cc1ccc(Cl)cc1-n1c(SCC(=O)NCCC2=CCCCC2)nc2n[nH]c(C)c2c1=N,nt,1.66,0.976,-65.8,nt,2.4,nt
CC1CCc2c(sc(NC(=O)COC(=O)c3ccc(O)cc3)c2C#N)C1 (stereo unspecified),1.3,1,0.961,-0.4,-26.1,3.9,nt
COc1ccc(CN2CC[C@H]3C=CC[C@@H](C(=O)Nc4ccc(Cl)c(C(F)(F)F)c4)[C@H]3C2=O)cc1OC,nt,0.908,2.1*,9.2,nt,-109.6,-185.4
CCOc1ccc(NS(=O)(=O)c2ccc(NS(=O)(=O)c3ccc(SC)cc3)cc2)cc1,0.9,0.995,0.894,0.5,14.1,10.6,nt
O=C(O)C1Nc2c(O)cccc2C2C=CCC12 (stereo unspecified),0.8,1.69,0.255,-69.0,24.2,74.5*,86.3*
CCC(C)(C)NC(=O)C(c1cccc(OC)c1)N(C(=O)c1ccn[nH]1)c1cccc(OC)c1 (stereo unspecified),0.7,1.6,1.17,-59.9,26.8,-16.5,nt
COc1ccccc1NC(=O)CCNS(=O)(=O)c1ccc2[nH]c(=O)oc2c1,nt,1.21,0.587,-21.0,nt,41.3*,73.5*
O=C(COC(=O)c1ccccc1)Nc1ncc([N+](=O)[O-])s1,nt,1.01,0.326,-0.9,nt,67.4*,72.2*
Cc1ccc(C)c(S(=O)(=O)Nc2ccc(O)c(Sc3ncn[nH]3)c2)c1,nt,1.17,0.252,-17.1,nt,74.8*,81.7*
Cn1cnnc1SCC(=O)Nc1sc2c(c1C(N)=O)CCC2,1,0.856,0.428,14.4,1.4,57.2*,54.0*
C#CCOCCOCCOCCNc1nc(N2CCN(C(=O)CCCCCCCCCCNC(=O)Cn3cc(C[C@@H](C)O)nn3)CC2)nc(N2CCN(C(=O)CCCCCCCCCCNC(=O)[C@@H](CCSC)n3cc(CCO)nn3)CC2)n1,nt,0.939,2.84*,6.1,nt,-184.0,-96.8
Cc1cc(C)cc(NC2=NC3(CCCCC3)N=C(N)N2)c1,3.7*,0.99,2.99*,1.1,-269.4,-199.2,-222.4
CCOC(=O)c1cc(C#N)c(N2CCN(c3ccccn3)CC2)nc1-c1ccccc1,1.1,0.864,0.974,13.6,-13.5,2.6,nt
COc1ccc(CCNC(=O)C2CC(c3ccccc3F)=NO2)cc1 (stereo unspecified),nt,1.22,1.04,-21.9,nt,-4.5,nt
SMILES,bIAP act,hIAP activ,mIAP act,hIAP inh,bIAP inh,mIAP inh,mIAP inh confirm
Oc1ccc(/C=N\Nc2cc(N3CCOCC3)nc(N3CCOCC3)n2)c(O)c1,1.1,0.9,0.853,10.0,-7.5,14.7,nt
COc1ccc(/C=C(\C#N)C(=O)N2COCC2(C)C)cc1,nt,1.08,0.97,-8.1,nt,3.0,nt
O=C(NNC(=O)c1cccc2ccccc12)c1ccc(-c2ccccc2)cc1,0.8,1.58,0.933,-58.3,24.0,6.7,nt
COc1cc(CNc2ncc(-c3ccc(Br)cc3)n2C)cc(OC)c1O,nt,1.2,1.13,-20.3,nt,-12.9,nt
CCOc1ccccc1NC(=O)CN1CCC(NC(=O)Nc2ccccc2)CC1,nt,1.81,3.49*,-81.2,nt,-248.6,-198.9
COc1cc(NC(=O)c2cccc(NC3=NC4CS(=O)(=O)CC4S3)c2)cc(OC)c1OC (stereo unspecified),nt,0.706,1.09,29.4,nt,-8.8,nt
O=S(=O)(c1cc(O)ccc1O)c1cccc2c(S(=O)(=O)c3cc(O)ccc3O)cccc12,nt,0.883,0.351,11.7,nt,64.9*,57.9*
CC(NC(=O)CSc1nc(C2CC2)n(-c2ccccc2)n1)c1ccco1 (stereo unspecified),nt,1.03,0.897,-2.6,nt,10.3,nt
CC[C@H](C)[C@@H](C(=O)NCCCCCCCCCCC(=O)N1CCN(C(=O)OC(C)(C)C)CC1)n1cc(CCCCN=C(NC(=O)OC(C)(C)C)NC(=O)OC(C)(C)C)nn1,nt,0.939,2.25*,6.1,nt,-125.4,-128.5
